Laboratory results reported in PubChem BioAssay AID624083 (The Scripps Research Institute Molecular Screening Center, 2012).

Target: VIM-2 metallo-beta-lactamase (Pseudomonas aeruginosa)
Experiment: VIM-2 metallo-beta-lactamase inhibitors, Ki determination, late-stage follow-up, biochemical, absorbance, probe candidates and analogs (AID 624083)
Conditions: recombinant VIM-2, nitrocefin hydrolysis absorbance 495 nm
Method in brief: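 System: VIM-2 enzyme | Quantity: VIM-2 at 0.1 nM final | Medium: HEPES buffer, pH 7.1, with zinc and Brij | Reagent: Nitrocefin substrate at varied concentrations | Compound dosing: Varied inhibitor concentrations | Timing: Enzyme reaction at room temperature | Signal: Absorbance at 495 nm tracking nitrocefin turnover over time | Read-out: Ki from mixed-inhibition regression | Repeats: Duplicates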

Row | Structure (SMILES) | Ki
1 | CN1CCN(NC(=O)CN2C(=O)/C(=C/c3c(Cl)cccc3Cl)SC2=S)CC1 | 1780 nM
2 | CN1CCN(NC(=O)CN2C(=O)/C(=C/c3c(Cl)ccc(Cl)c3Cl)SC2=S)CC1 | 183 nM
